Measured values: ChEMBL document CHEMBL1821590, “Novel dihydropyrimidines and its pyrazole derivatives: synthesis and pharmacological screening” (Eur J Med Chem, 2011)
Converted amounts (≈) assume the structure as drawn.

Tests used:
Type in all cases: functional
[1] = Antioxidant activity assessed as inhibition of lipid peroxidation using egg lecithin liposomes incubated for 1 hr
In short: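 Egg lecithin (3 mg/mL, phosphate buffer pH 7.4) sonicated 10 min to form liposomes. Sample or ascorbic acid (12.5–100 µg/mL) added. Peroxidation induced with FeCl3 and L-ascorbic acid, 1 h at 37 °C. Stopped with HCl/TCA/TBA/BHA, boiled 15 min, centrifuged, supernatant read at 532 nm. Triplicate. % inhibition vs control. IC50 derived.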

Metaphire posthuma [2] = test: Anthelmintic activity against Pheretima posthuma assessed as time taken for parasite death at 0.5% w/v
In short: (§1)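 Earthworms (Pheretima posthuma, spelled Perituma posthuma in text) exposed to test compounds at 0.1, 0.2 and 0.5% w/v. Albendazole served as standard, with an untreated control. Paralysis was recorded as the time until worms became motionless, then time to death was recorded, in minutes. Each value is the mean of three determinations with S.D.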

Candida albicans [3] = test: Antimicrobial activity against Candida albicans at 50 ug/ml by paper disc method; conditions: read-out: IZ
In short: (§2)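 Paper disc method against A. niger and C. albicans, with compounds at 25, 50 and 100 µg/mL. Amphotericin-B as standard.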

Bacillus subtilis [4] = test: Antimicrobial activity against Bacillus subtilis at 100 ug/ml by agar plate diffusion technique; conditions: read-out: IZ
In short: (§3)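 Agar plate diffusion against E. coli, P. aeruginosa, S. aureus and B. subtilis, with compounds at 25, 50 and 100 µg/mL. Streptomycin as standard.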

Pseudomonas aeruginosa [5] = test: Antimicrobial activity against Pseudomonas aeruginosa at 100 ug/ml by agar plate diffusion technique; conditions: read-out: IZ; in short: as §3
Candida albicans [6] = test: Antimicrobial activity against Candida albicans at 25 ug/ml by paper disc method; conditions: read-out: IZ; in short: as §2
[7] = Antioxidant activity assessed as hydrogen peroxide scavenging activity after 10 mins
In short: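 H2O2 (20 mM) in PBS pH 7.4. 1 mL of sample or ascorbic acid in methanol (12.5–100 µg/mL) added to 2 mL H2O2 solution. A230 read after 10 min. % inhibition = [1 − (Vt/Vc)] × 100. Triplicate, averaged. IC50 derived from % inhibition across concentrations.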

Metaphire posthuma [8] = test: Anthelmintic activity against Pheretima posthuma assessed as time taken for complete parasite paralysis at 0.1% w/v
In short: (§4)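 Earthworms (Pheretima posthuma) exposed to test solutions at 0.1, 0.2 and 0.5% w/v; time in minutes to complete paralysis (worms motionless) recorded. Albendazole as standard. Mean of three determinations ± S.D.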

Staphylococcus aureus [9] = test: Antimicrobial activity against Staphylococcus aureus at 100 ug/ml by agar plate diffusion technique; conditions: read-out: IZ; in short: as §3
Metaphire posthuma [10] = test: Anthelmintic activity against Pheretima posthuma assessed as time taken for complete parasite paralysis at 0.2% w/v; in short: as §4
Pseudomonas aeruginosa [11] = test: Antimicrobial activity against Pseudomonas aeruginosa at 50 ug/ml by agar plate diffusion technique; conditions: read-out: IZ; in short: as §3
Escherichia coli [12] = test: Antimicrobial activity against Escherichia coli at 50 ug/ml by agar plate diffusion technique; conditions: read-out: IZ; in short: as §3
Staphylococcus aureus [13] = test: Antimicrobial activity against Staphylococcus aureus at 50 ug/ml by agar plate diffusion technique; conditions: read-out: IZ; in short: as §3
Aspergillus niger [14] = test: Antimicrobial activity against Aspergillus niger at 50 ug/ml by paper disc method; conditions: read-out: IZ; in short: as §2
[15] = Antioxidant activity assessed as potassium ferricyanide ion reducing power after 20 mins
In short: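 Oyaizu method. Samples or ascorbic acid in DMF (12.5–100 µg/mL) mixed with 0.2 M phosphate buffer pH 6.6 and 1% potassium ferricyanide, 20 min at 50 °C. 10% TCA added, centrifuged. Supernatant mixed with water and 0.1% FeCl3, read at 700 nm. % = [(Vt/Vc) − 1] × 100. IC50 derived.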

Candida albicans [16] = test: Antimicrobial activity against Candida albicans at 100 ug/ml by paper disc method; conditions: read-out: IZ; in short: as §2
Bacillus subtilis [17] = test: Antimicrobial activity against Bacillus subtilis at 50 ug/ml by agar plate diffusion technique; conditions: read-out: IZ; in short: as §3
Metaphire posthuma [18] = test: Anthelmintic activity against Pheretima posthuma assessed as time taken for complete parasite paralysis at 0.5% w/v; in short: as §4
Bacillus subtilis [19] = test: Antimicrobial activity against Bacillus subtilis at 25 ug/ml by agar plate diffusion technique; conditions: read-out: IZ; in short: as §3
Staphylococcus aureus [20] = test: Antimicrobial activity against Staphylococcus aureus at 25 ug/ml by agar plate diffusion technique; conditions: read-out: IZ; in short: as §3
[21] = Antioxidant activity assessed as nitric oxide radical scavenging activity after 150 mins
In short: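 10 mM sodium nitroprusside (4 mL), PBS pH 7.4 (1 mL) and sample or ascorbic acid in DMSO (1 mL, 12.5–100 µg/mL), incubated 150 min at 25 °C. Nitrite detected with sulphanilic acid (5 min) then naphthylethylenediamine (30 min, diffused light). Read at […]. Triplicate. % inhibition = [1 − (Vt/Vc)] × 100. IC50 derived from it.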

Pseudomonas aeruginosa [22] = test: Antimicrobial activity against Pseudomonas aeruginosa at 25 ug/ml by agar plate diffusion technique; conditions: read-out: IZ; in short: as §3
Aspergillus niger [23] = test: Antimicrobial activity against Aspergillus niger at 100 ug/ml by paper disc method; conditions: read-out: IZ; in short: as §2
[24] = Antiinflammatory activity assessed as inhibition of albumin denaturation at 100 ug/ml by UV-visible spectrophotometry
In short: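 Compounds dissolved in minimal DMF, diluted in PBS pH 7.4 (final DMF <2.5%). 1 mL test solution (100 µg/mL) plus 1 mL 1% albumin in PBS, 15 min at 27 ± 1 °C, then heated 10 min at 60 ± 1 °C. After cooling, turbidity read at 660 nm. % inhibition = [(Vt/Vc) − 1] × 100 against a no-drug control. Triplicate, averaged. Diclofenac standard.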

Aspergillus niger [25] = test: Antimicrobial activity against Aspergillus niger at 25 ug/ml by paper disc method; conditions: read-out: IZ; in short: as §2
Escherichia coli [26] = test: Antimicrobial activity against Escherichia coli at 25 ug/ml by agar plate diffusion technique; conditions: read-out: IZ; in short: as §3
Metaphire posthuma [27] = test: Anthelmintic activity against Pheretima posthuma assessed as time taken for parasite death at 0.2% w/v; in short: as §1
Metaphire posthuma [28] = test: Anthelmintic activity against Pheretima posthuma assessed as time taken for parasite death at 0.1% w/v; in short: as §1
Escherichia coli [29] = test: Antimicrobial activity against Escherichia coli at 100 ug/ml by agar plate diffusion technique; conditions: read-out: IZ; in short: as §3

## CSc1nc(-c2ccc(Cl)cc2)c(C#N)c(=O)n1C
[1]
  IC50: 54 µg/mL (≈ 185 µM)
Metaphire posthuma [2]
  Time: 55.12 min
Candida albicans [3]
  zone of inhibition at 50 µg/mL: 13.8 mm
Bacillus subtilis [4]
  zone of inhibition at 100 µg/mL: 27.3 mm
Pseudomonas aeruginosa [5]
  zone of inhibition at 100 µg/mL: 11.9 mm
Candida albicans [6]
  zone of inhibition at 25 µg/mL: 9.27 mm
[7]
  IC50: 56 µg/mL (≈ 192 µM)
Metaphire posthuma [8]
  Time: 48.15 min
Staphylococcus aureus [9]
  zone of inhibition at 100 µg/mL: 15.8 mm
Metaphire posthuma [10]
  Time: 39.29 min
Pseudomonas aeruginosa [11]
  zone of inhibition at 50 µg/mL: 9.62 mm
Escherichia coli [12]
  zone of inhibition at 50 µg/mL: 9.82 mm
Staphylococcus aureus [13]
  zone of inhibition at 50 µg/mL: 11.7 mm
Aspergillus niger [14]
  zone of inhibition at 50 µg/mL: 11 mm
[15]
  IC50: 64 µg/mL (≈ 219 µM)
Candida albicans [16]
  zone of inhibition at 100 µg/mL: 18.4 mm
Bacillus subtilis [17]
  zone of inhibition at 50 µg/mL: 18.1 mm
Metaphire posthuma [18]
  Time: 40.51 min
Bacillus subtilis [19]
  zone of inhibition at 25 µg/mL: 13.8 mm
Staphylococcus aureus [20]
  zone of inhibition at 25 µg/mL: 9.68 mm
[21]
  IC50: 71 µg/mL (≈ 243 µM)
Pseudomonas aeruginosa [22]
  zone of inhibition at 25 µg/mL: 8.85 mm
Aspergillus niger [23]
  zone of inhibition at 100 µg/mL: 18.7 mm
[24]
  inhibition: 79.1%
Aspergillus niger [25]
  zone of inhibition at 25 µg/mL: 9.92 mm
Escherichia coli [26]
  zone of inhibition at 25 µg/mL: 7.08 mm
Metaphire posthuma [27]
  Time: 57.38 min
Metaphire posthuma [28]
  Time: 60.96 min
Escherichia coli [29]
  zone of inhibition at 100 µg/mL: 11.7 mm

## CSc1nc(-c2ccccc2O)c(C#N)c(=O)n1C
[1]
  IC50: 44 µg/mL (≈ 161 µM)
Metaphire posthuma [2]
  Time: 45.3 min
Candida albicans [3]
  zone of inhibition at 50 µg/mL: 12.6 mm
Bacillus subtilis [4]
  zone of inhibition at 100 µg/mL: 25.5 mm
Pseudomonas aeruginosa [5]
  zone of inhibition at 100 µg/mL: 10.8 mm
Candida albicans [6]
  zone of inhibition at 25 µg/mL: 8.84 mm
[7]
  IC50: 39 µg/mL (≈ 143 µM)
Metaphire posthuma [8]
  Time: 40.28 min
Staphylococcus aureus [9]
  zone of inhibition at 100 µg/mL: 11.2 mm
Metaphire posthuma [10]
  Time: 39.46 min
Pseudomonas aeruginosa [11]
  zone of inhibition at 50 µg/mL: 8.16 mm
Escherichia coli [12]
  zone of inhibition at 50 µg/mL: 9.16 mm
Staphylococcus aureus [13]
  zone of inhibition at 50 µg/mL: 9.33 mm
Aspergillus niger [14]
  zone of inhibition at 50 µg/mL: 9.46 mm
[15]
  IC50: 52 µg/mL (≈ 190 µM)
Candida albicans [16]
  zone of inhibition at 100 µg/mL: 20 mm
Bacillus subtilis [17]
  zone of inhibition at 50 µg/mL: 16.9 mm
Metaphire posthuma [18]
  Time: 35.14 min
Bacillus subtilis [19]
  zone of inhibition at 25 µg/mL: 12.8 mm
Staphylococcus aureus [20]
  zone of inhibition at 25 µg/mL: 8.14 mm
[21]
  IC50: 58 µg/mL (≈ 212 µM)
Pseudomonas aeruginosa [22]
  zone of inhibition at 25 µg/mL: 6.36 mm
Aspergillus niger [23]
  zone of inhibition at 100 µg/mL: 15.4 mm
[24]
  inhibition: 51.9%
Aspergillus niger [25]
  zone of inhibition at 25 µg/mL: 8 mm
Escherichia coli [26]
  zone of inhibition at 25 µg/mL: 6.25 mm
Metaphire posthuma [27]
  Time: 48.34 min
Metaphire posthuma [28]
  Time: 50.82 min
Escherichia coli [29]
  zone of inhibition at 100 µg/mL: 11.3 mm

## CCOC(=O)c1cnn(-c2nc(-c3ccc(N(C)C)cc3)c(C#N)c(=O)n2C)c1N
[1]
  IC50: 111 µg/mL (≈ 272 µM)
Metaphire posthuma [2]
  Time: 58.72 min
Candida albicans [3]
  zone of inhibition at 50 µg/mL: 13.7 mm
Bacillus subtilis [4]
  zone of inhibition at 100 µg/mL: 20.9 mm
Pseudomonas aeruginosa [5]
  zone of inhibition at 100 µg/mL: 16.7 mm
Candida albicans [6]
  zone of inhibition at 25 µg/mL: 10.4 mm
[7]
  IC50: 119 µg/mL (≈ 292 µM)
Metaphire posthuma [8]
  Time: 41.45 min
Staphylococcus aureus [9]
  zone of inhibition at 100 µg/mL: 16.5 mm
Metaphire posthuma [10]
  Time: 46.58 min
Pseudomonas aeruginosa [11]
  zone of inhibition at 50 µg/mL: 11.9 mm
Escherichia coli [12]
  zone of inhibition at 50 µg/mL: 10.2 mm
Staphylococcus aureus [13]
  zone of inhibition at 50 µg/mL: 13.5 mm
Aspergillus niger [14]
  zone of inhibition at 50 µg/mL: 12.2 mm
[15]
  IC50: 98 µg/mL (≈ 241 µM)
Candida albicans [16]
  zone of inhibition at 100 µg/mL: 17.7 mm
Bacillus subtilis [17]
  zone of inhibition at 50 µg/mL: 14.8 mm
Metaphire posthuma [18]
  Time: 42.87 min
Bacillus subtilis [19]
  zone of inhibition at 25 µg/mL: 11.2 mm
Staphylococcus aureus [20]
  zone of inhibition at 25 µg/mL: 10.1 mm
[21]
  IC50: 115 µg/mL (≈ 282 µM)
Pseudomonas aeruginosa [22]
  zone of inhibition at 25 µg/mL: 8.29 mm
Aspergillus niger [23]
  zone of inhibition at 100 µg/mL: 18.3 mm
[24]
  inhibition: 20.4%
Aspergillus niger [25]
  zone of inhibition at 25 µg/mL: 10.2 mm
Escherichia coli [26]
  zone of inhibition at 25 µg/mL: 11.1 mm
Metaphire posthuma [27]
  Time: 57.55 min
Metaphire posthuma [28]
  Time: 49.79 min
Escherichia coli [29]
  zone of inhibition at 100 µg/mL: 14 mm
